These results are taken from ChEMBL document CHEMBL1156338 (J Med Chem, 2010).

Activity calls are given as the source filed them. The rule behind the calls is not given here.

Data set [1] has as its target T1, Mitogen-activated protein kinase 13 (Homo sapiens, UniProt O15264).
T1 sequence (O15264 whole entry): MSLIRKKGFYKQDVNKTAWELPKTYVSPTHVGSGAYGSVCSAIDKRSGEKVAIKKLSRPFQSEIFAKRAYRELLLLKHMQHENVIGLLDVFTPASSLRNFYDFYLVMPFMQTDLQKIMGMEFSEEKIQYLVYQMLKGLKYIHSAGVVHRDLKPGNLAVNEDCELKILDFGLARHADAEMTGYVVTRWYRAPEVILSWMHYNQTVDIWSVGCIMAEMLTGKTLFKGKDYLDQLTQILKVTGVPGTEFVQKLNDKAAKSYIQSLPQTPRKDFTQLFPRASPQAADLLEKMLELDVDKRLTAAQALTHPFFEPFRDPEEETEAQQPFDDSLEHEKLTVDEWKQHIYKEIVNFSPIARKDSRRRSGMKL
Kind of data set: Inhibition of p38delta.

For data set [2], the target named is Mitogen-activated protein kinase 14 (Homo sapiens, UniProt Q16539). Nature of the data set: Inhibition of p38alpha at 1 uM relative to control.
Mitogen-activated protein kinase 14, sequence (Q16539 whole entry): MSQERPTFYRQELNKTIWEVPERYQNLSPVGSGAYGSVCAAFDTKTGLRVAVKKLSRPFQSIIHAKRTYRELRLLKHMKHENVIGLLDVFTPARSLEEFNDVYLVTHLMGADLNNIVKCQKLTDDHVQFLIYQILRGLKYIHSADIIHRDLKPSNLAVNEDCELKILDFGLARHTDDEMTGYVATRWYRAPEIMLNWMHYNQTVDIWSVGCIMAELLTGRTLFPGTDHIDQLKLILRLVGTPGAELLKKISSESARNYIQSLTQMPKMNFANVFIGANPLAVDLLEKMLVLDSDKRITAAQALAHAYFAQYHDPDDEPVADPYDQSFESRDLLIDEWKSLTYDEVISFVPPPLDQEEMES
Data set [3] concerns the target Mitogen-activated protein kinase 11 (Homo sapiens, UniProt Q15759). Kind of data set: Inhibition of p38beta at 1 uM relative to control.
The target of another data set is Cytochrome P450 3A4 (Homo sapiens, UniProt P08684). Kind of data set: Inhibition of CYP3A4 in human liver microsomes. Type of data set: ADME, Microsome. (Liver microsomes are a subcellular fraction often used to study metabolism.)
Cytochrome P450 3A4, sequence (P08684 whole entry): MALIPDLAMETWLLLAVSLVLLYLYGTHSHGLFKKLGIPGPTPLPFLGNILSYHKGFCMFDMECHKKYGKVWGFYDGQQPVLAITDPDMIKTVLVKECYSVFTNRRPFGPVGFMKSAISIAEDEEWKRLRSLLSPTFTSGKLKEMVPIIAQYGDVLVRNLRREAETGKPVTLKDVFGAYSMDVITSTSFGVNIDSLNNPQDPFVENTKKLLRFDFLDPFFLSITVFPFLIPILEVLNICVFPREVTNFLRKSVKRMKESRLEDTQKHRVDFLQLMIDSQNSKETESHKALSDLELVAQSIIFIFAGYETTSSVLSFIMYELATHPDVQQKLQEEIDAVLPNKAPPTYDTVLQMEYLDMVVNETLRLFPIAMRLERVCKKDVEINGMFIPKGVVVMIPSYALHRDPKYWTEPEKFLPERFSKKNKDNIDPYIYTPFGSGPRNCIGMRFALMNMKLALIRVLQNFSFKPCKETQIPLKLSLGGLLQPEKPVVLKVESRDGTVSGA
Data set [4] deals with Platelet-derived growth factor receptor alpha (Homo sapiens, UniProt P16234). Kind of data set: Binding affinity to PDGFRalpha.
Platelet-derived growth factor receptor alpha, sequence (P16234 whole entry): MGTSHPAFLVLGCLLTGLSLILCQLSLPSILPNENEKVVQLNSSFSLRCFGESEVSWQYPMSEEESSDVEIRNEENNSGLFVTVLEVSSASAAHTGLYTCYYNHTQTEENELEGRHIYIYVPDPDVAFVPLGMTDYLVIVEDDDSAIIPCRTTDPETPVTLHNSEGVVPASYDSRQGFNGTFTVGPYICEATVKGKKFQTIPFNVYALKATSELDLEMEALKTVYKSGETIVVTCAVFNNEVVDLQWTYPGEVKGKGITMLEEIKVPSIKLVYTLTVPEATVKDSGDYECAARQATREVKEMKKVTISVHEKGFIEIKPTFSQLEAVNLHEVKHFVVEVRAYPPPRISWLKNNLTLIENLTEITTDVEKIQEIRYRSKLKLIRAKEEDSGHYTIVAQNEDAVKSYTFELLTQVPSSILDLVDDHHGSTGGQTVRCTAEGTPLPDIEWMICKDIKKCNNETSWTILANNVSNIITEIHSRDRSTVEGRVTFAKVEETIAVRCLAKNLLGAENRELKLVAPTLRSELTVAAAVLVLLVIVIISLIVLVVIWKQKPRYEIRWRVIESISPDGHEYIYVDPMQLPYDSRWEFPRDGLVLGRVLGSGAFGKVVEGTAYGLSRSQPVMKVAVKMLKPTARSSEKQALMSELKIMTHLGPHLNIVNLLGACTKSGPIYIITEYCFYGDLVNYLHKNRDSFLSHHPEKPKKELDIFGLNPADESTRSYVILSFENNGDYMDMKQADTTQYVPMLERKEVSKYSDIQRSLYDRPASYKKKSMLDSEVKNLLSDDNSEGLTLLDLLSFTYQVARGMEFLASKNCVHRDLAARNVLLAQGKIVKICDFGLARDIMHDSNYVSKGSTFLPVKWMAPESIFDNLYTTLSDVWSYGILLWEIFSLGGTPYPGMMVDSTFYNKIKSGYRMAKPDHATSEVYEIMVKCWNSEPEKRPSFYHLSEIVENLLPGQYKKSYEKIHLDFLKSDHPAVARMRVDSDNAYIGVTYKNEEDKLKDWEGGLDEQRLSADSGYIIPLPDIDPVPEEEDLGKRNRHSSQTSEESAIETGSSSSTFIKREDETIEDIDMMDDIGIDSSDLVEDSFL
Another data set can be described thus: in vitro. To be noted: human, Caco-2.
The next data set concerns the target Cytochrome P450 2D6 (Homo sapiens, UniProt P10635). Kind of data set: Inhibition of CYP2D6 in human liver microsomes. Type of data set: ADME, Microsome.
For the next data set, the system named is Rattus norvegicus. Nature of the data set: Antiarthritic activity against porcine type 2 collagen-induced arthritis Lewis rat model assessed as area under the paw swelling curve at 0.01 to 1 mg/kg, po relative to control. Type of data set: functional, organism-based. The gist of the method:
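Lewis rats immunized by intradermal porcine type II collagen emulsified 1:1 in incomplete Freund's adjuvant. Grouped at disease onset (day 0, 10-12 days post-immunization). Oral dosing once daily for 7 days in 15% HPBCD, 1% HPMC, 1% Pluronic F68, pH 2.2. Paw diameter measured daily days 0-7.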

A further data set deals with T2, Cytochrome P450 1A2 (Homo sapiens, UniProt P05177).
T2 sequence (P05177 whole entry): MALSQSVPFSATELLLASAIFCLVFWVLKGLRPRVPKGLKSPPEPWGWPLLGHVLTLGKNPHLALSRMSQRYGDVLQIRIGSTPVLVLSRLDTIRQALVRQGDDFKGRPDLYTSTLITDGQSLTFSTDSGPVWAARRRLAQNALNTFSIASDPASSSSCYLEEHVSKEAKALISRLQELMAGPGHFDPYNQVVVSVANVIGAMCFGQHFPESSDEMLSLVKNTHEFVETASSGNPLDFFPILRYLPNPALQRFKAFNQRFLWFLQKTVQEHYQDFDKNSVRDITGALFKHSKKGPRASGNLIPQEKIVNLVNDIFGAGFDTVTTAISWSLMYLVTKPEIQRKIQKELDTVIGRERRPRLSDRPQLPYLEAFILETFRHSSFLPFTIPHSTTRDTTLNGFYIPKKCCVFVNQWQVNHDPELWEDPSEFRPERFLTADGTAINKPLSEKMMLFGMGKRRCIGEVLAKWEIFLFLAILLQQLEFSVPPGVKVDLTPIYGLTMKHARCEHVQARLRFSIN
Kind of data set: Induction of CYP1A2 in human hepatocytes at 25 uM. Type of data set: ADME, cell-based, Hepatocyte.

For the next data set, the system named is THP-1. Nature of the data set: Inhibition of LPS-induced TNFalpha production in human THP1 cells after 3 hrs. Type of data set: functional, cell-based. The note with it: Homo sapiens, THP-1, 3 h; read-out: IC50. The gist of the method: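 THP-1 cells at 1.5 x 10^6/mL in RPMI 1640, 10% heat-inactivated FBS, NEAA, 30 μM βME. 3-fold serial compound dilutions in DMSO, then LPS stimulation for 3 h at 37 C, 5% CO2. Secreted TNF-alpha read by electrochemiluminescent immunoassay; percent of DMSO control; IC50 is the mean of at least three independent curves.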

The target of data set [5] is RAF proto-oncogene serine/threonine-protein kinase (Homo sapiens, UniProt P04049). Nature of the data set: Binding affinity to RAF1.
RAF proto-oncogene serine/threonine-protein kinase, sequence (P04049 whole entry): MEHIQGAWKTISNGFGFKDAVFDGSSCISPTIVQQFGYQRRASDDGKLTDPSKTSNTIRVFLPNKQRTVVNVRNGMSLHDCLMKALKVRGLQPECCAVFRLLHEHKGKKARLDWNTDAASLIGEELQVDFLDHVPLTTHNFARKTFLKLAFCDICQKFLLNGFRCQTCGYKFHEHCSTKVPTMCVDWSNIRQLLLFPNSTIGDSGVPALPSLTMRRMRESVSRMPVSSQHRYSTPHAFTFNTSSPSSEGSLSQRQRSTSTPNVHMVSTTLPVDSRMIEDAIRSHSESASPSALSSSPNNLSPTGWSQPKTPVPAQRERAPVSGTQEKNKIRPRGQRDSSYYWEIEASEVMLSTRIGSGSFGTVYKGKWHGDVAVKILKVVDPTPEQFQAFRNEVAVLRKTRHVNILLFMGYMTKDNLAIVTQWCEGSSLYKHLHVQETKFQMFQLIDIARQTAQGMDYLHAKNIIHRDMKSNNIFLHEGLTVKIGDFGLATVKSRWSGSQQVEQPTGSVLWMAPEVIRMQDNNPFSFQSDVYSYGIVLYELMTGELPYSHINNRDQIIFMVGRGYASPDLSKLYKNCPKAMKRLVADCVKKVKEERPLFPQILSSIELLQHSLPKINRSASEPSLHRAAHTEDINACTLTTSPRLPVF
Data set [6] is described as follows: Cmax in porcine type 2 collagen-induced arthritis Lewis rat model at 0.01 to 1 mg/kg, po. To be noted: in vivo. Type of data set: ADME, organism-based. Also on record: dose 0.01-1 mg/kg, route oral.

Mitogen-activated protein kinase 11, sequence (Q15759 whole entry): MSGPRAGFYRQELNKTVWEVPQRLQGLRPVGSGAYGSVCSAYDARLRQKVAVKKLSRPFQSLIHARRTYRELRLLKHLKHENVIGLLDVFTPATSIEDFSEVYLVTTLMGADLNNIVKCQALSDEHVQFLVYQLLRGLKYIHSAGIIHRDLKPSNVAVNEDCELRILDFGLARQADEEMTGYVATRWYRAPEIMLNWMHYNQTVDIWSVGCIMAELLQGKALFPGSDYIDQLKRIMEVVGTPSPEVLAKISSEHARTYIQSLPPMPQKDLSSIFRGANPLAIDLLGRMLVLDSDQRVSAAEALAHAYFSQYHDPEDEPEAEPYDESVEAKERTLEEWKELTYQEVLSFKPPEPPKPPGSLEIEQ
Cytochrome P450 2D6, sequence (P10635 whole entry): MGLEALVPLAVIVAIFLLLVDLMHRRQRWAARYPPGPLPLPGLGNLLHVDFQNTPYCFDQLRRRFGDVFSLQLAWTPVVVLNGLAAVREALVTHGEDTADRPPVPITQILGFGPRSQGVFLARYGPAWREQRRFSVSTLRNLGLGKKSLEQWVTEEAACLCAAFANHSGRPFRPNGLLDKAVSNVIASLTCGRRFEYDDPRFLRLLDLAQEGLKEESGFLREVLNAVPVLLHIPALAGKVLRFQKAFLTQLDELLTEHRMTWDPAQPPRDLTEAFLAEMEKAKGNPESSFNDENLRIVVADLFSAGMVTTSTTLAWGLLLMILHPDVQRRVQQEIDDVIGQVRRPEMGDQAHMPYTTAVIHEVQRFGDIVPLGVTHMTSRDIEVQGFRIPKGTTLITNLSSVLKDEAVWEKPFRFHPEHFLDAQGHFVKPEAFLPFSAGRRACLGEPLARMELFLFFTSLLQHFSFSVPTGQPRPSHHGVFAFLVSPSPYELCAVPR

The molecule `Cc1ccc(C(=O)NC2CC2)cc1-c1cc2cnn(-c3c(F)cccc3F)c2n(C)c1=O` gave a Ki in data set [1] of 2100 nM. The inhibition in data set [2] and in data set [3] was less than 50% throughout. Further, the IC50 on Cytochrome P450 3A4 is greater than 25000 nM; at Cytochrome P450 2D6 it was greater than 25000 nM; with THP-1, 0.6 nM. Further, the Kd in data set [4] and in [5] was 1100 nM each time. The molecule also gave a Papp B→A in the data set “in vitro” of 27 ×10⁻⁶ cm/s. The outcome in the data set with Rattus norvegicus was Active. Besides, the Activity result at Cytochrome P450 1A2 was “Not Active”. The highest level in [6] (Cmax) was 11 nM.

The Ki is the dissociation constant of the complex between target and ligand, obtained from inhibition or displacement. High values mean a looser hold on the target, low ones a stronger hold on the target. In general, inhibition refers to the change of the read-out against control, counted positive when it falls. As a reminder, the IC50 is the concentration at which inhibition is half-maximal. As a reminder, the Kd is a measure of binding affinity in units of concentration. A low value points to a tighter complex. The term Papp B→A denotes how fast a substance crosses the layer from the basolateral side. One may read the Cmax as the highest concentration seen after dosing.
